Experimental data reported in ChEMBL document CHEMBL1142988 (J Med Chem, 2007).
Calls of active or inactive are those of the source. The calls are words filed in the database; no cut-off is given here.

What was measured:
[1] = target: Glutamate receptor ionotropic, kainate 1 (Rattus norvegicus, UniProt P22756); assay: Activity at native GLUK5 kainate receptor assessed as antagonism of kainite-induced depolarization of neonatal non-anaesthetised rat dorsal root fibres
[2] = Antagonist activity at native AMPA receptor assessed as fDR-VRP reduction of neonatal rat spinal cord motorneurones; type: functional
Outline: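 Neonatal (1-5-day-old, non-anaesthetized) rat hemisected spinal cord. Concentration-response curves for antagonist (5 min applications) on the fast component of the dorsal root-evoked ventral root potential, with 2 mM MgSO4 and 50 µM (R)-AP5 (30 min preincubation) to block NMDA receptors; mean ± SEM, n = 3.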

Glutamate receptor 2 = Glutamate receptor 2 (Homo sapiens, UniProt P42262); assay: Antagonist activity at human recombinant GLUA2-AMPA receptor expressed in HEK293 cells assessed as inhibition of glutamate-stimulated calcium influx by FLIPR assay; type: functional, cell-based
[3] = target: Glutamate receptor ionotropic, kainate 2 (Homo sapiens, UniProt Q13002); assay: Antagonist activity at human recombinant GLUK6 expressed in HEK293 cells assessed as inhibition of glutamate-stimulated calcium influx by FLIPR assay; type: functional, cell-based
[4] = target: Glutamate receptor ionotropic, kainate 1 (Homo sapiens) (UniProt P39086); assay: Antagonist activity at human recombinant GLUK5/GLUK2 expressed in HEK293 cells assessed as inhibition of glutamate-stimulated calcium influx by FLIPR assay; type: functional, cell-based
[5] = Antagonist activity at human recombinant GLUK6/GLUK2 expressed in HEK293 cells assessed as inhibition of glutamate-stimulated calcium influx by FLIPR assay; type: functional, cell-based
[6] = target: Glutamate receptor ionotropic, kainate 1 (Homo sapiens) (UniProt P39086); assay: Antagonist activity at human recombinant GLUK5 receptor expressed in HEK293 cells assessed as inhibition of glutamate-stimulated calcium influx by FLIPR assay; type: functional, cell-based
Outline: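 Human GLUK5(Q) cells (Bmax of [3H]kainate binding 1.7 pmol/mg) loaded with calcium dye and read on FLIPR. Kb derived from IC50 by Cheng-Prusoff. Mean ± SEM, n = 3.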

[7] = Antagonist activity at human recombinant GLUK5/GLUK6 expressed in HEK293 cells assessed as inhibition of glutamate-stimulated calcium influx by FLIPR assay; type: functional, cell-based
[8] = Antagonist activity at human recombinant GLUK6/GLUK2 expressed in HEK293 cells assessed as inhibition of glutamate-stimulated calcium influx at 100 uM by FLIPR assay; type: functional
[9] = target: Metabotropic glutamate receptor 5 (Rattus norvegicus) (UniProt P31424); assay: Antagonist activity at mGlu5 receptor assessed as inhibition of DHPG-induced depolarization of neonatal rat spinal cord motoneurons at 10 uM; type: functional
[10] = target: T1, Glutamate NMDA receptor (Rattus norvegicus) (UniProt P35439+Q00959+Q00960+Q00961+Q62645+Q8VHN2+Q9R1M7); assay: Antagonist activity at NMDA receptor assessed as inhibition of NMDA-induced depolarization of neonatal rat spinal cord motoneurons at 10 uM; type: functional
[11] = Activity at native AMPA receptor assessed as antagonism of (S)-5-fluoriwillardiine-induced depolarization of neonatal rat spinal cord motorneurones; type: functional
[12] = target: Metabotropic glutamate receptor 1 (Rattus norvegicus) (UniProt P23385); assay: Antagonist activity at mGlu1 receptor assessed as inhibition of DHPG-induced depolarization of neonatal rat motoneurons at 10 uM; type: functional
[13] = target: Metabotropic glutamate receptor 5 (Rattus norvegicus) (UniProt P31424); assay: Antagonist activity at mGlu5 receptor assessed as inhibition of DHPG-induced depolarization of neonatal rat spinal cord motoneurons at 1 uM; type: functional
[14] = target: Metabotropic glutamate receptor 1 (Rattus norvegicus) (UniProt P23385); assay: Antagonist activity at mGlu1 receptor assessed as inhibition of DHPG-induced depolarization of neonatal rat spinal cord motoneurons at 1 uM; type: functional
[15] = target: T1, Glutamate NMDA receptor (Rattus norvegicus); assay: Antagonist activity at NMDA receptor assessed as inhibition of NMDA-induced depolarization of neonatal rat spinal cord motoneurons at 1 uM; type: functional

Chain of Glutamate receptor ionotropic, kainate 1 (Homo sapiens) (P39086 whole entry): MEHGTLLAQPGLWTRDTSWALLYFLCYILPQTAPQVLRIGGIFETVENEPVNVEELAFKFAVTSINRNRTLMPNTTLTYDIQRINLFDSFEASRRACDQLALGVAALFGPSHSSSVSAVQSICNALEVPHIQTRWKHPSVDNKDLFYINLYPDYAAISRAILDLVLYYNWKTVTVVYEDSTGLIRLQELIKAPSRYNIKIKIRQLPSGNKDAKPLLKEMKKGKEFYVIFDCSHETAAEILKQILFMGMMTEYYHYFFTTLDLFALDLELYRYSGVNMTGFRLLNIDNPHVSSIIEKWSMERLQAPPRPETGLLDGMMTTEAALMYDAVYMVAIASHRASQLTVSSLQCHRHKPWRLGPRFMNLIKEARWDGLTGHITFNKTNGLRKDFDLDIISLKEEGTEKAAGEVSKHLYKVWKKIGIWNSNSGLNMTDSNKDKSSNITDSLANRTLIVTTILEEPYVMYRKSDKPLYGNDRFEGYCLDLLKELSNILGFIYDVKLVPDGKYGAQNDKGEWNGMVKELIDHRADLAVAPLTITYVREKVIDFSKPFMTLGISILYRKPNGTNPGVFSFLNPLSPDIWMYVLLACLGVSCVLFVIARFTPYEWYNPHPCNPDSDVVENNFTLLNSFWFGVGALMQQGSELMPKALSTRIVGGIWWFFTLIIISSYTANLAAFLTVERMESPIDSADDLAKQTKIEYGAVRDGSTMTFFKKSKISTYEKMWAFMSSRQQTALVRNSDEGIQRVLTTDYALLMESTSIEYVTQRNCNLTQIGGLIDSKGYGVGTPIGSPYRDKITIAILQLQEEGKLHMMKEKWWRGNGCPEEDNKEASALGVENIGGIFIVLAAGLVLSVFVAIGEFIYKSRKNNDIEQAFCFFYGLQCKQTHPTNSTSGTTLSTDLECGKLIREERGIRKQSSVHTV
Chain of Glutamate receptor ionotropic, kainate 2 (Q13002 whole entry): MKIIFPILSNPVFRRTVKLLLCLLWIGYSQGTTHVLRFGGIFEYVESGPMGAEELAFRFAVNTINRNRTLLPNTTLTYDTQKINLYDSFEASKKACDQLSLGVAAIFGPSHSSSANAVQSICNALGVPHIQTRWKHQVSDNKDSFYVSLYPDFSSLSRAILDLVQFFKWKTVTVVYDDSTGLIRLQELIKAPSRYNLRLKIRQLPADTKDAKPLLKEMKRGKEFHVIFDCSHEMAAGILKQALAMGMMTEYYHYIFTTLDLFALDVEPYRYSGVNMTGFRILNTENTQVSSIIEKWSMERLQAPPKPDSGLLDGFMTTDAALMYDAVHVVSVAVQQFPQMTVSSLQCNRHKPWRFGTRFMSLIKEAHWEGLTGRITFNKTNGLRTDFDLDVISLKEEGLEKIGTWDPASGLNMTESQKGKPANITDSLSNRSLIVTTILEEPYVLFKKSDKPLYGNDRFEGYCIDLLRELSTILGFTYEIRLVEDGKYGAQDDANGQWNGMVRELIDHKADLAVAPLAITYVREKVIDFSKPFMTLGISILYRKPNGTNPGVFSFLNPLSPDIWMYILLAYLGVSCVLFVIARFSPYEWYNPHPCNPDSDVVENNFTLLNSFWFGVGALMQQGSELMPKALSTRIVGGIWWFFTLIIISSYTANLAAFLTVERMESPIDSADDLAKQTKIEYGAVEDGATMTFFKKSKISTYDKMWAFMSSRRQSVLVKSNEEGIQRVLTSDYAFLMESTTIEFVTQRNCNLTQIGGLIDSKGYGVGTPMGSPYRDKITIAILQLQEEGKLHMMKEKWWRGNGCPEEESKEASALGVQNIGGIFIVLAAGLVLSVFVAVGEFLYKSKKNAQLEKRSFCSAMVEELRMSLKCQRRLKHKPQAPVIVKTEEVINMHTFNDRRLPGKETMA
Chain of Glutamate receptor 2 (P42262 whole entry): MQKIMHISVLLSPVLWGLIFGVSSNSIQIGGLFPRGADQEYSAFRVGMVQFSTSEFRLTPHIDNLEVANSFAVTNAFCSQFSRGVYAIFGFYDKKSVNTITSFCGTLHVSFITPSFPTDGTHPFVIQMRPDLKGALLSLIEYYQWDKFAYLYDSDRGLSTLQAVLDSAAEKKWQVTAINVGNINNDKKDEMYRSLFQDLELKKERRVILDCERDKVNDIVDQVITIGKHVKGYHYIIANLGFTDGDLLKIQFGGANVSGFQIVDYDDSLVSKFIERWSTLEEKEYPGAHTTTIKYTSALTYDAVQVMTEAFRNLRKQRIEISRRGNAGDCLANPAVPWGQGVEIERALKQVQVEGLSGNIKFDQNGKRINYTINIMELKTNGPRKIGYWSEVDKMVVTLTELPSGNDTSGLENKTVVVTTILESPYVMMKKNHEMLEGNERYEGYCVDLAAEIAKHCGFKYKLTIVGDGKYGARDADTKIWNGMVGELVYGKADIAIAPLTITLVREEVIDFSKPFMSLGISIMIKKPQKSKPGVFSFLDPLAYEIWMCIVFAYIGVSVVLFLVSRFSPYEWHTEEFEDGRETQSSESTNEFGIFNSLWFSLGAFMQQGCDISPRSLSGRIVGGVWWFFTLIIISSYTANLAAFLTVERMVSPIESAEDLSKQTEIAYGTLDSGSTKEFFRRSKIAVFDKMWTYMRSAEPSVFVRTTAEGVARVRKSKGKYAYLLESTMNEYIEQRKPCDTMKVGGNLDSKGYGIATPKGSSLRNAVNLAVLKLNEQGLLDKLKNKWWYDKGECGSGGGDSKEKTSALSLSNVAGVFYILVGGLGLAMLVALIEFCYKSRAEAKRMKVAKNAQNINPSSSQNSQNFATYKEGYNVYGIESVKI
Chain of Glutamate receptor ionotropic, kainate 1 (P22756 whole entry): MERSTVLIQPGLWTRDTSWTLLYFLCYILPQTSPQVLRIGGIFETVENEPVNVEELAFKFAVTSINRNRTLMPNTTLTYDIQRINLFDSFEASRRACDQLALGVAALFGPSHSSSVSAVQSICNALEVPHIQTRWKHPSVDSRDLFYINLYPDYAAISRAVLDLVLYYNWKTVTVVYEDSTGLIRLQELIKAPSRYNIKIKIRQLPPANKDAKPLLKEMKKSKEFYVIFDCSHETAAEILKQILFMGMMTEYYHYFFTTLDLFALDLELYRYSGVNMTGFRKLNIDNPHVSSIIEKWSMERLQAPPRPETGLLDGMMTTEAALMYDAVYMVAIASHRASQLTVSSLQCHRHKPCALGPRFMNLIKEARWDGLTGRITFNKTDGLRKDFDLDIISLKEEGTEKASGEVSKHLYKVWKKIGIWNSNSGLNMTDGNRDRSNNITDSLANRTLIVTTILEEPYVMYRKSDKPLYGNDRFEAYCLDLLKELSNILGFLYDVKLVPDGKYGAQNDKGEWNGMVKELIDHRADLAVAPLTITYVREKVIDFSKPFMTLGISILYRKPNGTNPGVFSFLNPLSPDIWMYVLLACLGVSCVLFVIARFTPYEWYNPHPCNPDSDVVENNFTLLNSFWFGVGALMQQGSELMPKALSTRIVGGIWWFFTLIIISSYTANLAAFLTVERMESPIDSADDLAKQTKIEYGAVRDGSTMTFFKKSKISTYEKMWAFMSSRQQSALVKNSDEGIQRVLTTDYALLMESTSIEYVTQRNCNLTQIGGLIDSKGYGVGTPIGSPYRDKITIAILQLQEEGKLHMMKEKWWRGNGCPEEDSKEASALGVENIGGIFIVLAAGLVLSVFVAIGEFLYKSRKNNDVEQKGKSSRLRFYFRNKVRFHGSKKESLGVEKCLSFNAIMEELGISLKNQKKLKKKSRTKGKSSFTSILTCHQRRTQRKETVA
Chain of Metabotropic glutamate receptor 5 (Rattus norvegicus) (P31424 21-1203 limits assumed): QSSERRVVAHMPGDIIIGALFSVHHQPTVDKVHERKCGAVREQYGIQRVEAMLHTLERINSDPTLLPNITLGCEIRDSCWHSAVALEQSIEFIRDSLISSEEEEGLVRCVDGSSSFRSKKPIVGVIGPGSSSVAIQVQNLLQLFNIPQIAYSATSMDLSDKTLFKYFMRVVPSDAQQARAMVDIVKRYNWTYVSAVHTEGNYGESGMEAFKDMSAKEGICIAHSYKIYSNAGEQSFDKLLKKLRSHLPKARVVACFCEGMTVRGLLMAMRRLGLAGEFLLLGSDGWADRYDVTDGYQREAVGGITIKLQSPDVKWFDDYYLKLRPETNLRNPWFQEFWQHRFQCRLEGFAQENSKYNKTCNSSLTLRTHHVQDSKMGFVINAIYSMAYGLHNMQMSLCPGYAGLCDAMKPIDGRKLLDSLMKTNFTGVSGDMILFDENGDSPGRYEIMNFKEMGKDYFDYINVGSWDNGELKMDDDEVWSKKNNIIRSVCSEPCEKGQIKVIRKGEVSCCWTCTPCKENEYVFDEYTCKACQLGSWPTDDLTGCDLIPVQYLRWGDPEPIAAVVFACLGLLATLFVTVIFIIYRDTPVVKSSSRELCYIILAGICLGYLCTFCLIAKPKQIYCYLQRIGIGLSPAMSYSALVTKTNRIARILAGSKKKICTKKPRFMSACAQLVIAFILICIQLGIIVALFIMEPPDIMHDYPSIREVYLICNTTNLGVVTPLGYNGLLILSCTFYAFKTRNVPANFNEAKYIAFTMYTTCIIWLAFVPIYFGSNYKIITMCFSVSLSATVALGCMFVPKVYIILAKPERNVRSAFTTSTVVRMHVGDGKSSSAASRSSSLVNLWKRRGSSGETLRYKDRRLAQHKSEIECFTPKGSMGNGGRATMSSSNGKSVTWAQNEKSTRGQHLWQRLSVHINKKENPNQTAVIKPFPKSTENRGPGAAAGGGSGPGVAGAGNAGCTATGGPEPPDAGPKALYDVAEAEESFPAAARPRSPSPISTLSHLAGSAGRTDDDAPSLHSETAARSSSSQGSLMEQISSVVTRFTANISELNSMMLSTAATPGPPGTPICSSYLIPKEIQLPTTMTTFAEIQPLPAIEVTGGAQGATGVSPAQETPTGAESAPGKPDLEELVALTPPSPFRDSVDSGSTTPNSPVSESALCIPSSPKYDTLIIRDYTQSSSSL

| Structure (SMILES) | Kd [1] [µM] | IC50 [2] [µM] | IC50 [5] [µM] | also measured |
| --- | --- | --- | --- | --- |
| N[C@@H](Cn1ccc(=O)n(Cc2ccccc2C(=O)O)c1=O)C(=O)O |  | 106 | > 300 | IC50 (Glutamate receptor 2): > 300 µM; IC50 [3]: > 300 µM; Kb [4]: 1 µM; Kb [6]: 0.6 µM; Kb [7]: 0.8 µM |
| N[C@@H](Cn1ccc(=O)n(Cc2ccsc2C(=O)O)c1=O)C(=O)O | 0.105 | 31.2 | > 100 | IC50 (Glutamate receptor 2): > 100 µM; IC50 [3]: > 100 µM; Kb [4]: 0.18 µM; Kb [6]: 0.12 µM; Kb [7]: 0.12 µM; Kd [11]: 71.4 µM |
| Cc1cn(C[C@H](N)C(=O)O)c(=O)n(Cc2cc(-c3ccccc3)sc2C(=O)O)c1=O | 0.012 | 16.6 | > 100 | Activity [13]: inactive; IC50 (Glutamate receptor 2): > 100 µM; IC50 [3]: > 100 µM; Kb [4]: 0.005 µM; Activity [14]: inactive; Kb [6]: 0.007 µM; Activity [15]: inactive; Kd [11]: 108 µM |
| NS(=O)(=O)c1cccc2c1c([N+](=O)[O-])cc1nc(O)c(O)nc12 [NBQX] |  |  | 135 | IC50 [7]: 28 µM |
| N[C@@H](Cn1cc(Br)c(=O)n(Cc2ccsc2C(=O)O)c1=O)C(=O)O | 0.025 | 42.9 |  |  |
| N[C@@H](Cn1ccc(=O)n(Cc2ccoc2C(=O)O)c1=O)C(=O)O | 1.88 | 11.7 |  |  |
| N#Cc1cc2c(cc1[N+](=O)[O-])=NC(=O)C(=O)N=2 | 1.38 |  |  |  |

Now from value to compound, other results behind:

| Kd [1] [µM] | IC50 [2] [µM] | IC50 [5] [µM] | Structure (SMILES) | also measured |
| --- | --- | --- | --- | --- |
| 0.01 | 2.8 |  | Cc1cn(C[C@H](N)C(=O)O)c(=O)n(Cc2c(C(=O)O)sc(Br)c2Br)c1=O |  |
| 0.018 | 16.2 | > 100 | Cc1cn(C[C@H](N)C(=O)O)c(=O)n(Cc2ccsc2C(=O)O)c1=O | inhibition at 100 µM [8]: 27%; Activity [9]: inactive; IC50 (Glutamate receptor 2): > 100 µM; IC50 [3]: > 100 µM; Kb [4]: 0.008 µM; Activity [10]: inactive; Kb [6]: 0.01 µM; Kd [11]: 83.4 µM; Activity [12]: inactive |
| 0.358 | 18.5 |  | N[C@@H](Cn1cc(F)c(=O)n(Cc2ccccc2C(=O)O)c1=O)C(=O)O |  |
| 0.08 | 25.1 |  | Cc1cn(C[C@H](N)C(=O)O)c(=O)n(Cc2ccoc2C(=O)O)c1=O |  |
|  | 74.1 |  | N[C@@H](Cn1cc(I)c(=O)n(Cc2ccccc2C(=O)O)c1=O)C(=O)O |  |
| 0.102 | 63.9 |  | N[C@@H](Cn1cc(Br)c(=O)n(Cc2ccccc2C(=O)O)c1=O)C(=O)O |  |
| 0.055 | 55.3 |  | N[C@@H](Cn1cc(C(F)(F)F)c(=O)n(Cc2ccsc2C(=O)O)c1=O)C(=O)O |  |
| 0.023 | 51.2 |  | Cc1cn(C[C@H](N)C(=O)O)c(=O)n(Cc2ccccc2C(=O)O)c1=O |  |
